TRPC6 inhibitor: mouse TRPC6 channel inhibitors, primary screen, cell-based, HEK293, membrane potential dye. Short transient receptor potential channel 6 (Mus musculus), Q61143. ACh-evoked depolarization; active compounds read low. B-score at 10 µM. hit rate 1.1% among 310,000. AID 2553, 2010;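 active = B-score under library mean minus 3 SD, initial fluorescence not abnormally high, positive integrated signal ratio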;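 note: B-score derived from integrated fluorescence ratio over the kinetic read; more negative B-score means stronger inhibition of depolarization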
TRPC4 act: activators of mouse TRPC4 channel, primary screen, Fluo4 calcium, HEK293 TRPC4beta/mu-opioid cells; Short transient receptor potential channel 4 (Mus musculus), Q9QUQ5; B-score at 10 µM; hit rate 0.49% among 310,000; Fluo4 calcium fluorescence; active compounds read high; AID 2237, 2010;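 active = B-score above 5 SD of library B-scores, and initial fluorescence ratio not above library mean plus 5 SD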;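 note: positive B-score marks a calcium rise read as TRPC4 activation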
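system = HEK293 cells stably co-expressing mouse TRPC4beta and mu-opioid receptor | schedule = Fluo4 dye loading 45 min at room temperature, 110 s recording | measure = B-scored integrated calcium fluorescence ratio | signal = Fluo4 calcium-sensitive dye fluorescence, kinetic, 1 Hz baseline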
TRPC4 potent: positive allosteric modulators of TRPC4, primary screen, cell-based, mouse TRPC4beta, HEK293 mu-opioid, Fluo-4 calcium | DAMGO EC20, Fluo-4 Ca2+ flux; active compounds read high | B-score at 10 µM | hit rate 0.42% among 310,000 | AID 2227, 2009 | Short transient receptor potential channel 4 (Mus musculus), Q9QUQ5;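 active = B-score of calcium response area above 5 SD of library B-scores, with initial fluorescence ratio within 5 SD of library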;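 note: B-score of integrated fluorescence ratio over time as area under calcium response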
TRPC6 act: mouse TRPC6 channel activators, primary screen, cell-based, HEK293, membrane potential dye | Short transient receptor potential channel 6 (Mus musculus), Q61143 | hit rate 0.13% among 310,000 | HEK293-TRPC6 membrane potential dye fluorescence; active compounds read high | B-score at 10 µM;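 active = B-score of the integrated fluorescence ratio above library mean plus 3 SD, and starting fluorescence ratio within library mean plus 5 SD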;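 note: higher score means more depolarization so channel activation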
TRPC4 inh: inhibitors of mouse TRPC4 channel, primary screen, Fluo4 calcium, HEK293 TRPC4beta/mu-opioid cells. hit rate 0.39% among 300,000. DAMGO-evoked Fluo4 calcium flux; active compounds read low. B-score at 10 µM. AID 2247, 2010. Short transient receptor potential channel 4 (Mus musculus), Q9QUQ5;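 active = B-score over 3 SD under the library average, no early fluorescence shift, positive overall ratio signal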
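Assay system: Stable TRPC4beta/mu-opioid receptor HEK293 cells | Reagent: DAMGO in two steps, submaximal then maximal | Compound dosing: Single concentration per test compound | Signal: Fluo4 Ca2+ flux fluorescence | Evaluation: Per-well B score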
TRPC4 sel inh 2: second selectivity test of TRPC6 inhibitors: effect on mouse TRPC4. shares compounds with TRPC6 inhibitor. HEK293 TRPC4/MOR, membrane potential dye fluorescence; channel activated by saturating DAMGO dose. inhibition, % at 10 µM. hit rate 42% among 920;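 active = compounds whose fluorescence signal differed from control wells by over 3 SD, either direction, in both duplicate plates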
TRPC4 spec: mouse TRPC4 modulation by TRPC6 hits, confirmation, selectivity assay for TRPC6 inhibitor project, cell-based, HEK293 TRPC4/mu-opioid, membrane potential dye; shares compounds with TRPC6 inhibitor; membrane potential fluorescence; hit rate 61% among 920; activity change, negative = inhibition, % at 10 µM;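 active = rise or fall in signal beyond 3 SD of buffer-only wells in both replicate plates, either sign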;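 note: integrated kinetic ratio of fluorescence range over baseline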
HEK293 MPD ctr 2-1: nonspecific membrane potential effects, parental HEK293, confirmation, counter-screen for TRPC6 inhibitor project, cell-based, second counter screen; hit rate 31% among 920; shares compounds with TRPC6 inhibitor; signal change vs control, % at 10 µM; parental HEK293 membrane potential dye fluorescence; maximal acetylcholine challenge after compound addition;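 active = membrane potential signal moving either way by over 3 SD of the maximum-effect control, in both duplicate plates, meaning non-specific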
HEK293 MPD ctr-1: membrane potential modulation in parental HEK293, confirmation, counter-screen for TRPC6 inhibitor project, cell-based; shares compounds with TRPC6 inhibitor; parental HEK293 membrane potential dye fluorescence; membrane potential signal change, % at 10 µM; hit rate 60% among 920; AID 2780, 2010;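 active = membrane potential signal shifting up or down by more than 3 SD of buffer-only wells, on both duplicate plates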
HEK293 MPD ctr-2: parental HEK293 membrane potential modulation, confirmation, counter-screen for TRPC6 modulator project, cell-based; shares compounds with TRPC6 inhibitor; membrane potential dye fluorescence; membrane potential signal change, % at 10 µM; hit rate 51% among 2,400; AID 488924, 2010;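 active = membrane potential signal moves up or down beyond 5 SD from buffer-only wells, on both duplicate plates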
HEK293 MPD ctr 2-2: parental HEK293 nonspecific activity of TRPC6 modulators, second screen; AID 488926; inhibition, % at 10 µM; shares compounds with TRPC6 inhibitor; hit rate 14% among 2,400; membrane potential dye fluorescence; after compound, maximal acetylcholine stimulation;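 active = membrane potential signal drops by more than 5 SD from the mean control signal, in both duplicate plates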;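 note: plate controls were acetylcholine ECmax control wells for no effect and buffer only wells for full effect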
TRPC4/MOR mod: TRPC4 modulation by TRPC6 hit compounds, confirmation, selectivity assay for TRPC6 modulator project, cell-based, HEK293 TRPC4/mu-opioid, membrane potential dye, mouse; shares compounds with TRPC6 inhibitor; membrane potential fluorescence; percent change from control (negative = decrease, positive = increase), % at 10 µM; hit rate 69% among 2,400;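 active = membrane potential signal moved up or down beyond 5 SD of buffer control wells, in both duplicate plates, actives on both sides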;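 note: plate controls were assay buffer wells for no effect and DAMGO maximal-effect wells for full effect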
TRPC4/MOR inh 2: second check of whether TRPC6 modulators also affect mouse TRPC4. shares compounds with TRPC6 inhibitor. HEK293 TRPC4/mu-opioid, membrane potential dye fluorescence; stimulated with maximal-effect DAMGO. inhibition, % at 10 µM. hit rate 55% among 2,400;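 active = drop in membrane potential signal beyond 5 SD of the control wells in both duplicate plates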;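 note: TRPC4 counter screen for TRPC6 hits run under conditions tuned for TRPC6 not TRPC4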
TRPC6 block conf: mouse TRPC6 channel inhibitors, confirmation, HEK293 cells, membrane potential dye, duplicate; shares compounds with TRPC6 inhibitor; ACh-evoked depolarization; inhibition, % at 10 µM; hit rate 43% among 3,300; AID 488960, 2010;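 active = fluorescence ratio falls more than 5 SD below the full-stimulation control mean, in both duplicate runs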;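 note: integrated fluorescence ratio of peak minus minimum over baseline after agonist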
TRPC6 act confirm: mouse TRPC6 channel activators, confirmation, HEK293 cells, membrane potential dye, duplicate. hit rate 11% among 2,800. activation, % at 10 µM. shares compounds with TRPC6 inhibitor. HEK293-TRPC6 membrane potential dye fluorescence, FDSS. AID 488961, 2010;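 active = ratio signal rise beyond 5 SD above unstimulated control wells' mean, seen in both duplicate runs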;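 note: plate controls were buffer EC0 wells for no effect and acetylcholine ECmax response for full effect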
* marks the source's active call; other numbers are inactive results; i = inactive; . = not tested or not shown. A selection: hits, their analogues and other compounds. The true share with any hit is near 2.3%.

SMILES | TRPC6 inhibitor | TRPC4 act | TRPC4 potent | TRPC6 act | TRPC4 inh | TRPC4 sel inh 2 | TRPC4 spec | HEK293 MPD ctr 2-1 | HEK293 MPD ctr-1 | HEK293 MPD ctr-2 | HEK293 MPD ctr 2-2 | TRPC4/MOR mod | TRPC4/MOR inh 2 | TRPC6 block conf | TRPC6 act confirm
CC(C)CN1CCN(Cc2cccn2-c2cccnc2)CC1CCO (stereo not drawn) | i | i | i | i | i | . | . | . | . | . | . | . | . | . | .
O=C1CC(c2ccccc2)c2cccc(F)c21 (stereo not drawn) | i | i | i | i | i | . | . | . | . | . | . | . | . | . | .
CN(C)S(=O)(=O)c1ccc(C(=O)Nc2nnc(-c3ccc4c(c3)CCCC4)o2)cc1 | -5.6* | i | i | i | i | . | . | . | . | i | i | i | i | i | i
O=C(COc1ccc(Cl)cc1Cl)NNC(=S)NCc1ccco1 | -5.4* | i | i | i | i | . | . | . | . | i | i | i | i | i | i
CC(=O)c1ccc(OCCCC(=O)N2CCN(S(=O)(=O)c3cc(C)ccc3C)CC2)cc1 | i | i | i | i | i | . | . | . | . | . | . | . | . | . | .
CC(Cl)C(=O)Nc1cc(C(F)(F)F)ccc1N1CCOCC1 (stereo not drawn) | i | i | i | i | i | . | . | . | . | . | . | . | . | . | .
Cc1ccc(NC2=C(N3CCOCC3)C(=O)c3ccccc3C2=O)cc1 | -5.5* | i | i | i | i | . | . | . | . | i | i | -31%* | 78%* | i | i
CCOC(=O)C(=O)N1CCN(c2nc(-c3ccc(Cl)cc3)cs2)CC1 | -6.2* | i | i | i | i | . | . | . | . | i | i | i | i | i | i

Assay outcomes from PubChem BioAssay.
